Results on 2 compounds are retold here after ChEMBL document CHEMBL5649170, “Sustained microglial depletion with CSF1R inhibitor impairs parenchymal plaque development in an Alzheimer's disease model” (Nat Commun, 2019).

Series [1] addresses T1, Macrophage colony-stimulating factor 1 receptor (Mus musculus) (UniProt P09581).
T1 sequence (whole entry): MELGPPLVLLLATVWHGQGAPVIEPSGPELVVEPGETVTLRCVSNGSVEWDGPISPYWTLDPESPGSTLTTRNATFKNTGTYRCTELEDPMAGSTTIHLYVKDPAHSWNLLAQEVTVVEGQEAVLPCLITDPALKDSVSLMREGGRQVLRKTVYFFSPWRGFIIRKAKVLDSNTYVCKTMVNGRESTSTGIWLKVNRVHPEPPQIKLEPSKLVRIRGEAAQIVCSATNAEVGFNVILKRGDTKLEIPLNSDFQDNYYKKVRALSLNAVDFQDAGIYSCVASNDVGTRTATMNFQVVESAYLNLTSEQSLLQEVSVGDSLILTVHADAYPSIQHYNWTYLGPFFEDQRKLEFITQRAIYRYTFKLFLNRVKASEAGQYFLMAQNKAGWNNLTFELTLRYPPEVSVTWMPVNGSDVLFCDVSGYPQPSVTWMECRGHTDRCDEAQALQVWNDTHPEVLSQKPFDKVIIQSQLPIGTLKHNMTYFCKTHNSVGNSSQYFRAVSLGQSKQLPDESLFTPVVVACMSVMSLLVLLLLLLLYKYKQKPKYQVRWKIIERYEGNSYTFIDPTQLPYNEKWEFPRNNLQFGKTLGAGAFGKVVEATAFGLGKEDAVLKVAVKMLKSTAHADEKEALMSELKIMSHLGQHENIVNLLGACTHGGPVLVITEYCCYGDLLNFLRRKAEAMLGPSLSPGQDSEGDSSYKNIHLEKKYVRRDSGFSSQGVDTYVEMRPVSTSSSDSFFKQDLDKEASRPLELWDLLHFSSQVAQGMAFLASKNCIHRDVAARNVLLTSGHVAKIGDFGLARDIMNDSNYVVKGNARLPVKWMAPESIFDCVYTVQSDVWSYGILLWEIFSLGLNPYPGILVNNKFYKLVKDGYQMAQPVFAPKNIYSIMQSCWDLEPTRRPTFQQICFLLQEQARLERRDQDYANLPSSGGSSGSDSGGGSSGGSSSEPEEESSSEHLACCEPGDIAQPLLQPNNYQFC
Nature of the series: In vivo inhibition of CSF1R in 5XFAD mouse assessed as appearance of CAA in […] cortex at 600 ppm administered as rodent chow starting from 1.5 months and measured after 5 months by immunolabeling based confocal microscopic analysis. To be noted: route po, time 3.5 months.

Series [2] can be described thus: AUC (0 to infinity) in male rat at 1.13 mg/kg, iv administered as single dose. Format: ADME, organism-based. To be noted: in vivo.
Series [3] in a line: Effect on Itgax gene expression in 5XFAD mouse cortex at 1200 ppm administered as rodent chow starting from 1.5 months and measured after 7 months by RNA-Seq analysis (reference value: 1.746 to 3.999 RPKM). Particulars: route po, time 5.5 months, 4015 h. The class given is functional.
The test system of series [4] is Mus musculus. The series can be described thus: Antialzheimer activity in 5XFAD mouse assessed as number of plaques in subiculum at 1200 ppm administered as rodent chow starting from 1.5 months and measured after 7 months by immunolabeling based confocal microscopic analysis (reference value: 139 to 212). Format: functional. Particulars: route po, time 5.5 months, 4015 h.

Series [5] has as its target Casein kinase I isoform alpha (Homo sapiens, UniProt P48729). Nature of the series: Inhibition of CSNK1A1 (unknown origin).
The nature of series [6]: Effect on Nos1ap gene expression in wildtype mouse hippocampus assessed as percent change in Reads Per kilo base per Million mapped reads at 1200 ppm administered as rodent chow starting from 1.5 months and measured after 7 months by RNA-Seq analysis (reference value: 90.677 to 108.278 %). The class given is functional. To be noted: route po, time 5.5 months, 4015 h.
Series [7] addresses Fibroblast growth factor receptor 2 (Homo sapiens, UniProt P21802). The series can be described thus: Inhibition of FGFR2 (unknown origin).
Series [8] is described as follows: Toxicity in wildtype mouse assessed as time spent in perimeter zone at 1200 ppm administered as rodent chow for 10 to 24 weeks by Open field test (reference value: 223.8 to 267.6 sec). To be noted: in vivo, po, time 10-24 weeks.
The target in another series is Ephrin type-B receptor 4 (Homo sapiens, UniProt P54760). The series can be described thus: Inhibition of EPHB4 (unknown origin).
Chain of Ephrin type-B receptor 4 (P54760 whole entry): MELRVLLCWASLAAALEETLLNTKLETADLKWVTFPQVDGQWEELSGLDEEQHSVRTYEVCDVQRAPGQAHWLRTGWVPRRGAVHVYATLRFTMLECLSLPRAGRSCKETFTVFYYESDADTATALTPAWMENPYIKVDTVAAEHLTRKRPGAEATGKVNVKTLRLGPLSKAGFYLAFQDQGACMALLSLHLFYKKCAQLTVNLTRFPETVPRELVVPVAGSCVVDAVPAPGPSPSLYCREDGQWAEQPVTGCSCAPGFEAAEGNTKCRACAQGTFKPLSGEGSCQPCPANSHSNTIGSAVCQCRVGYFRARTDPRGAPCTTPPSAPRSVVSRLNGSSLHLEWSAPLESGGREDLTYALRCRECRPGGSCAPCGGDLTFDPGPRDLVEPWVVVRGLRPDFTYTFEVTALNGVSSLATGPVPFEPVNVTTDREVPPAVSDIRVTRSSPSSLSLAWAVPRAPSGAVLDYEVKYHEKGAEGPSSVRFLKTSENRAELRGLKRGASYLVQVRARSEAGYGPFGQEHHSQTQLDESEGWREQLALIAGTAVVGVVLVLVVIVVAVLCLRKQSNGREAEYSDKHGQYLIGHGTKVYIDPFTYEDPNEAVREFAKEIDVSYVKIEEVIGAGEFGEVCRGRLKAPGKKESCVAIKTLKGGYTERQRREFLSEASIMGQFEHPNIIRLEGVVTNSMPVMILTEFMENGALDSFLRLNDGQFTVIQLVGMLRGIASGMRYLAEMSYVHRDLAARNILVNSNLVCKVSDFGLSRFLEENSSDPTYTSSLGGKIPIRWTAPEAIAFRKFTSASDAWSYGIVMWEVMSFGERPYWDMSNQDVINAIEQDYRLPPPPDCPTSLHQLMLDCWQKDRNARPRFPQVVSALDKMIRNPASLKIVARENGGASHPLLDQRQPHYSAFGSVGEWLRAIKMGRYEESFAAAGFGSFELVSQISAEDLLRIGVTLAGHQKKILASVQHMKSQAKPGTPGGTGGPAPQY
Series [9] is described as follows: Clearance in mouse at 1.92 mg/kg, iv administered as single dose. To be noted: in vivo. The class given is ADME, organism-based.
For series [10], the target named is Calcium/calmodulin-dependent protein kinase type IV (Homo sapiens, UniProt Q16566). Nature of the series: Inhibition of CAMK4 (unknown origin).
Chain of Calcium/calmodulin-dependent protein kinase type IV (Q16566 whole entry): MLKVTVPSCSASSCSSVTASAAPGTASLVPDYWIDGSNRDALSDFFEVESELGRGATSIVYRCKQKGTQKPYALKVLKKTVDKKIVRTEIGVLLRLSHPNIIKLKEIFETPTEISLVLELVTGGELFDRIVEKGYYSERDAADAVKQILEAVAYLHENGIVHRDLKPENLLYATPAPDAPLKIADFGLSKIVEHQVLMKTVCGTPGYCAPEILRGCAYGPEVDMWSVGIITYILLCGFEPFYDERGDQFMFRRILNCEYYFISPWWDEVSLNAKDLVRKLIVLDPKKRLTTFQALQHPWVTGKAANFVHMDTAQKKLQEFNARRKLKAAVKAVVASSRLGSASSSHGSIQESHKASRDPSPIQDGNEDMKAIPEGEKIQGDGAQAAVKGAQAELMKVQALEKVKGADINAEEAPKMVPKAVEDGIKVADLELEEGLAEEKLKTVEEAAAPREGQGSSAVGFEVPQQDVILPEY
Series [11] can be described thus: Drug concentration in 5XFAD mouse brain at 1200 ppm administered as rodent chow for 180 days. The class given is ADME, tissue-based. Particulars: route po, time 180 day, read-out: Ct.
Series [12] is described as follows: Half-life in mouse at 1.92 mg/kg, iv administered as single dose. To be noted: in vivo. Format: ADME, organism-based.
Series [13] has as its target Serine/threonine-protein kinase MARK2 (Homo sapiens, UniProt Q7KZI7). Nature of the series: Inhibition of MARK2 (unknown origin).
Series [14] deals with Mus musculus. The series can be described thus: Antialzheimer activity in 5XFAD mouse assessed as A11 protein intensity at 1200 ppm administered as rodent chow starting from 1.5 months and measured after 7 months by immunoblot analysis (reference value: 54.431 to 142.272 a.u.). The class given is functional. To be noted: route po, time 5.5 months, 4015 h. A general note: Immunoblotting shows a protein as a band on a membrane.

In series [15] the target is Rho-associated protein kinase 2 (Homo sapiens, UniProt O75116). Nature of the series: Inhibition of ROCK2 (unknown origin).
Series [16] deals with Dual specificity tyrosine-phosphorylation-regulated kinase 4 (Homo sapiens, UniProt Q9NR20). Nature of the series: Inhibition of DYRK4 (unknown origin).
Chain of Dual specificity tyrosine-phosphorylation-regulated kinase 4 (Q9NR20 whole entry): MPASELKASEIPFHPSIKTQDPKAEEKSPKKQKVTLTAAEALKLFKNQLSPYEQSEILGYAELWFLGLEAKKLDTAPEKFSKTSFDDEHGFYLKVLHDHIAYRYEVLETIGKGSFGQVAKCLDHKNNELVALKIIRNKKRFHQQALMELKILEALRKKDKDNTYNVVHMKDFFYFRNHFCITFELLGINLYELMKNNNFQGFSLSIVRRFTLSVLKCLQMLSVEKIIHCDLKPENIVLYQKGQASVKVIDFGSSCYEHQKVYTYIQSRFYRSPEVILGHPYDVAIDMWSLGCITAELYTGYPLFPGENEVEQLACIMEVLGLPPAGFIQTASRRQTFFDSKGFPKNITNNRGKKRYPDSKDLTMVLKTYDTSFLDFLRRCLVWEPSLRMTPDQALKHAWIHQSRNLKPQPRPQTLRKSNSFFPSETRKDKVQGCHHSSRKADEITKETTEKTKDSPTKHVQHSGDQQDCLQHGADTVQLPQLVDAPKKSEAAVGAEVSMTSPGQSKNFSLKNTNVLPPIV
Series [17] has as its target Fibroblast growth factor receptor 4 (Homo sapiens, UniProt P22455). Nature of the series: Inhibition of FGFR4 (unknown origin).
Series [18] concerns the target Vascular endothelial growth factor receptor 2 (Homo sapiens, UniProt P35968). The series can be described thus: Inhibition of KDR (unknown origin).
Series [19] is described as follows: Drug concentration in mouse plasma at 300 ppm administered as rodent chow for 14 days. To be noted: route po, time 14 day. Format: ADME, cell-free.
Series [20] has as its target Dual specificity tyrosine-phosphorylation-regulated kinase 1B (Homo sapiens, UniProt Q9Y463). Nature of the series: Inhibition of DYRK1B (unknown origin).
The target of series [21] is Ribosomal protein S6 kinase alpha-3 (Homo sapiens, UniProt P51812). The series can be described thus: Inhibition of RPS6KA3 (unknown origin).
In series [22] the test system is Mus musculus. The series can be described thus: Antialzheimer activity in 5XFAD mouse assessed as number of Iba positive cells per FOV in somatosensory cortex at 1200 ppm administered as rodent chow starting from 1.5 months and measured after 4 months (reference value: 192 to 604). Format: functional. Particulars: route po, time 2.5 months, 1825 h.
Series [23] can be described thus: Drug concentration in 5XFAD mouse plasma at 1200 ppm administered as rodent chow for 10 to 24 weeks. Particulars: po, time 10-24 weeks. The class given is ADME, cell-free. In a few lines: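 WT or 5xFAD mice were started at 1.5 months of age on PLX5622 formulated at 1200 ppm in AIN-76A chow, with control chow as comparison. Feeding ran for 10 or 24 weeks. Terminal plasma and brain drug levels were then measured. Groups were sex-balanced and compared by two-tailed independent t-test.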

Series [24] has as its target Tyrosine-protein kinase HCK (Homo sapiens, UniProt P08631). The series can be described thus: Inhibition of HCK (unknown origin).
Series [25] deals with Ribosomal protein S6 kinase alpha-4 (Homo sapiens, UniProt O75676). The series can be described thus: Inhibition of RPS6KA4 (unknown origin).
Chain of Ribosomal protein S6 kinase alpha-4 (O75676 whole entry): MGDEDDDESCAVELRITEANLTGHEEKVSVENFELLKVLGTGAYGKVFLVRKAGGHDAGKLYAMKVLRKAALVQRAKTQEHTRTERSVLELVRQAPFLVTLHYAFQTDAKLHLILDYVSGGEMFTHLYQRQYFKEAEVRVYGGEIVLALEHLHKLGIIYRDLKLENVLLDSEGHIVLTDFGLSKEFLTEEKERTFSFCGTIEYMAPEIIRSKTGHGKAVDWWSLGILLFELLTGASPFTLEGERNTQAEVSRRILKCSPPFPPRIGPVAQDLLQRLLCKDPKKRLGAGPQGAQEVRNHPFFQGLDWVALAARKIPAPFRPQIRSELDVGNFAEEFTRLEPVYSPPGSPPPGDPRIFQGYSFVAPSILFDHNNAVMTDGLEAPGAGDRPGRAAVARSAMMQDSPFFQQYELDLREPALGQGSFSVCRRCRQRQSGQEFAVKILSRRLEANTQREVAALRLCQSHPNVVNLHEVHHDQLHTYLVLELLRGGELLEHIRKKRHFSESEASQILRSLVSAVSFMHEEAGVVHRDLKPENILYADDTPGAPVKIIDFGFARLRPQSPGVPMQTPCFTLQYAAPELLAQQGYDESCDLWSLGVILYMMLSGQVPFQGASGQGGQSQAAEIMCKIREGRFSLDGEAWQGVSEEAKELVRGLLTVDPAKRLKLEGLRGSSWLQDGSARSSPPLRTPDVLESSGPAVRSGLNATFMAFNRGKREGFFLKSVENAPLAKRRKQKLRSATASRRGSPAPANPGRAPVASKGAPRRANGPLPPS

pIC50: −log10 of the molar value. Activity calls are given as the source filed them. The rule behind the calls is not given here.

Chain of Casein kinase I isoform alpha (P48729 whole entry, canonical isoform): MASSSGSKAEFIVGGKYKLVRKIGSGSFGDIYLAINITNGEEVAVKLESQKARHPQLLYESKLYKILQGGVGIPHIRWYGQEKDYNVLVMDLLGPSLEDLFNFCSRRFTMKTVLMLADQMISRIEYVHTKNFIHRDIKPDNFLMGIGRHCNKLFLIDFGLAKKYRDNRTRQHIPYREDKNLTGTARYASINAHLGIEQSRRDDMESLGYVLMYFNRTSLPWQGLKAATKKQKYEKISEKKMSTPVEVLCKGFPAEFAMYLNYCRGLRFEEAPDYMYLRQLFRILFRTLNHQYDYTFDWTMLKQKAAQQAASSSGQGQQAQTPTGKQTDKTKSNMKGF
Chain of Tyrosine-protein kinase HCK (P08631 whole entry): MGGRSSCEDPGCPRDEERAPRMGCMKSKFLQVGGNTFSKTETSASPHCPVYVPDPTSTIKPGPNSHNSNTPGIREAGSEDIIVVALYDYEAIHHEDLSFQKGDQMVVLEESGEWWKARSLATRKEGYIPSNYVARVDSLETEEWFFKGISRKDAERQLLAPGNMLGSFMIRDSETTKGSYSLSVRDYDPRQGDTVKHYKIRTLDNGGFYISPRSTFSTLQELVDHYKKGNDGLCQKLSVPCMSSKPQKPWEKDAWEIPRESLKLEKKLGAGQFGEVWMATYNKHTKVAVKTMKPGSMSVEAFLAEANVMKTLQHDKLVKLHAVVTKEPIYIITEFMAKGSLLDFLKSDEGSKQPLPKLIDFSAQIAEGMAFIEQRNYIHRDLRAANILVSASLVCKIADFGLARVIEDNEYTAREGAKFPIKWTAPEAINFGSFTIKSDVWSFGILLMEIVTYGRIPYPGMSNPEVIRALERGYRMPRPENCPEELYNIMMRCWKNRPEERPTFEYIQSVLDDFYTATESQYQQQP
Chain of Fibroblast growth factor receptor 4 (P22455 whole entry): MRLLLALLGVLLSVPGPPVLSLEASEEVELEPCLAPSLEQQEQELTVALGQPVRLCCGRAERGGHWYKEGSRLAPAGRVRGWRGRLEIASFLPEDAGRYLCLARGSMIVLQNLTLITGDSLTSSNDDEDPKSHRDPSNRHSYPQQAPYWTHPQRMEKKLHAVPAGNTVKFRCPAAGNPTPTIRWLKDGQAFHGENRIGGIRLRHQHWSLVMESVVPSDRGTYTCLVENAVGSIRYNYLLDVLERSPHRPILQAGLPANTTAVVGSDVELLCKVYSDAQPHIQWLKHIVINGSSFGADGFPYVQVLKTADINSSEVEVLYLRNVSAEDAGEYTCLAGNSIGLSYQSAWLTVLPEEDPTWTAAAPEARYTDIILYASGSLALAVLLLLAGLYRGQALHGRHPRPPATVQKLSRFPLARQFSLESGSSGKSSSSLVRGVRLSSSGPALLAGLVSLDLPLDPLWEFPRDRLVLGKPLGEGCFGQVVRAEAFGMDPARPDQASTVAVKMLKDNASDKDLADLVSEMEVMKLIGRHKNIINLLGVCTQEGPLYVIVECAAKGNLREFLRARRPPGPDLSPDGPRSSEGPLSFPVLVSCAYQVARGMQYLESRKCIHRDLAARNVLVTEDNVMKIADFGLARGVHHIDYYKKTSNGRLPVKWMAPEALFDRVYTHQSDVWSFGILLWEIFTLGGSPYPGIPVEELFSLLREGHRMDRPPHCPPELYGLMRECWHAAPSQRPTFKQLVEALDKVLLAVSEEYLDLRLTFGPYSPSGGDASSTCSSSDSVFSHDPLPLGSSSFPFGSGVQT
Chain of Dual specificity tyrosine-phosphorylation-regulated kinase 1B (Q9Y463 whole entry): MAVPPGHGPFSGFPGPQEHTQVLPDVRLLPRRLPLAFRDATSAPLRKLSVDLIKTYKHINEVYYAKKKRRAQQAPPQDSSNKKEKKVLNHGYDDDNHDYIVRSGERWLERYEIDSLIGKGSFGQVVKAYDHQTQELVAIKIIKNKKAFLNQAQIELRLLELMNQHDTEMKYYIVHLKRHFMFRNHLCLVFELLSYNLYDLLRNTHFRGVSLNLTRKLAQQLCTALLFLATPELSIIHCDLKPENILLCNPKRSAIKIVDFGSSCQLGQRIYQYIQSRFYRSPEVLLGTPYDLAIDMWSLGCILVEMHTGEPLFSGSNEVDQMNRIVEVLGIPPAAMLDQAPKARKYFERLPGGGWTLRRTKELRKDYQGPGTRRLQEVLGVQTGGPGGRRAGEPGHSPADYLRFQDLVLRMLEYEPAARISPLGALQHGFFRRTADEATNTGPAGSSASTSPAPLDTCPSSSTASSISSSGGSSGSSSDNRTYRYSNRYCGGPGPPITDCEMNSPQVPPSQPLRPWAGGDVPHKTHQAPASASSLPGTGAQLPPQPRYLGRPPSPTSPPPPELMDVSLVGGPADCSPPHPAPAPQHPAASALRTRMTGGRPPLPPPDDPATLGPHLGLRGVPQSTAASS

On to `FC(F)(F)c1ccc(CNc2ccc(Cc3c[nH]c4ncc(Cl)cc34)cn2)cn1` [PEXIDARTINIB], for which, in series [1], the inhibition result is “Active”.

The term AUC(0-inf) denotes the area under the concentration-time curve extrapolated to infinity. A higher AUC(0-inf) goes with more exposure. By pIC50 is commonly meant the negative decadic logarithm of the IC50, by convention in mol/L. By clearance is commonly meant the volume of plasma or blood freed of the substance per unit of time. For orientation: half-life means how long it takes for the measured level to halve. High values mean slow decline, low ones rapid decline. As to `COc1ncc(F)cc1CNc1ccc(Cc2c[nH]c3ncc(C)cc23)c(F)n1` [PLX-5622], in series [2], the AUC(0-inf) worked out at 2.63 µg·h/mL. For the same compound, the Activity in series [3] is reported as 0.086 RPKM; with Mus musculus [4] it was 97; in series [6] it was 78.494%; in the series on Mus musculus [22], 0. Besides, the negative logarithm of the IC50 (pIC50) (in series [5]; in series [7]; against Ephrin type-B receptor 4; in [10]; in series [13]; in series [15]) was below 6.00 each time. Besides, the pIC50 in series [16] is below 6.00; in series [17], below 6.00; in series [18] it was 5.96; in series [20] it was below 6.00; in series [21], below 6.00; in series [24], below 6.00. This compound had a pIC50 in series [25] below 6.00. For the same compound, in [8], the Time came out at 178.5 s. Also, the clearance in series [9] was 0.126 L/h/kg. Also, the concentration at 4320 h in series [11] stood at 2.39 µg/mL. The compound also had a half-life in series [12] of 2.6 h. For the same compound, in the series with Mus musculus [14], the Flu intensity came to 21.124 a.u. The compound further had a concentration at 336 h in series [19] of 4.34 µg/mL. Also, the concentration in series [23] was 13.5 µM.
